Screening results: PubChem BioAssay, several laboratories
The list is not random: actives were taken first. Their share in the collection is about 27%.
CYP2C9 activ – CYP2C9 (human) activation. 96,000 compounds, 1.4% hits. activation factor at 5 µM. AID 1024. P11712. recombinant CYP2C9, luciferin-H conversion, luminescence; hits give high values; factor 1 = untreated enzyme, 0 = blocked;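 active = activation factor of 2 or more for CYP2C9 at a 5 µM dose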
Rev-RRE block – HIV Rev-RRE protein-RNA interaction inhibition. 97,000 compounds, 0.79% hits. Rev peptide-RRE RNA binding, FRET. P05866. AID 704. inhibition, % at 8 µM;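 active = inhibition above the screen-wide mean plus 3 SD, cut at about 35% in these data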
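Probe or stimulus: fluorescein-Rev peptide as binding partner; assay system: Cy5-tagged RRE RNA duplex with fluorescein-tagged Rev peptide; timing: 5 min compound–RNA preincubation, then 15 min with peptide, 25 °C; medium: HEPES pH 7.5 buffer with KCl, MgCl2, NaCl and EDTA; signal: fluorescein-to-Cy5 FRET, 480 nm excitation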
CYP2C9 inh – blocks human cytochrome P450 2C9; P11712; 96,000 compounds, 20% hits; CYP2C9 Supersomes, luciferin-H conversion, luminescence; inhibition, % at 5 µM;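 active = blocking of liver enzyme CYP2C9 beyond about 50% at 5 µM, limit read from the data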
CYP2C19 activ – activators of human cytochrome P450 2C19. P33261. recombinant CYP2C19, luciferin-H EGE luminescence; hits give high values; 0 = fully inhibited enzyme, 1 = untreated enzyme. activation factor at 5 µM. 96,000 tested, under 10 active;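 active = activation factor of at least 2 at 5 µM in the primary screen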
Target sequence (P33261 whole entry, looked up): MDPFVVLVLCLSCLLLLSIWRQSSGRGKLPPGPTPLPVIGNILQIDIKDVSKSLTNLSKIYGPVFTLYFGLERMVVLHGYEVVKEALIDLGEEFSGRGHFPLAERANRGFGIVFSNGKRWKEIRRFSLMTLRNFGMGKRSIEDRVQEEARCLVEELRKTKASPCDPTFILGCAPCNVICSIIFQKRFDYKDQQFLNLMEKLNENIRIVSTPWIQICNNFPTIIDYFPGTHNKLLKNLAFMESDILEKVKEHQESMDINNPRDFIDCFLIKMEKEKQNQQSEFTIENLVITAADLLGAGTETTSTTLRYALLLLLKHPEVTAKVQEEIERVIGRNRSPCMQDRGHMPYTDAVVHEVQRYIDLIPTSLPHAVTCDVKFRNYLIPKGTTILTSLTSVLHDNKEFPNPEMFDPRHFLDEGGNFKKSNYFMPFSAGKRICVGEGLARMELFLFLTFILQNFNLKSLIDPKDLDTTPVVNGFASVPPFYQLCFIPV
CYP2C19 inh – inhibitors of human CYP2C19; P33261; 96,000 compounds, 21% hits; CYP2C19 Supersomes, luciferin-H EGE luminescence, 30 min; AID 778; inhibition, % at 5 µM;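 active = CYP2C19 inhibition above a set limit at 5 µM in the primary screen, cut at about 50% in these data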
Cav32 inh – blocks human Cav3.2 T-type calcium channel | B-score at 10 µM | O95180 | Cav3.2-expressing cells, Fluo-4 calcium fluorescence FDSS; hits give low values | 100,000 compounds, 4% hits;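 active = single-dose well whose peak fluorescence ratio is a statistical outlier from its plate by either plate-standardised score or position-corrected B-score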
Of the large screens only hits and unclear results are named; the others gave an inactive call; [ ] = remark or other dose.

COc1ccccc1C1=Nn2c(nnc2C2CCCCC2)SC1	none
O=S(=O)(c1ccc(-c2nnc(SCc3nnc(-c4ccccc4)o3)o2)cc1)N1CCCC1	none
O=C1C2C3C=CC(C3=C3CCCCC3)C2C(=O)N1Cc1ccccc1 (stereo unspecified)	CYP2C9 inh 55
CCOC(=O)Cn1cnc2sc3c(c2c1=O)CCC3	none
O=C(CCC1CCCC1)Nc1ccc(Br)cn1	none
C#CCOCCOCCOCCNc1nc(N2CCN(C(=O)[C@H]([C@@H](C)CC)n3cc([C@@H](N)CO)nn3)CC2)nc(N2CCN(C(=O)[C@H](Cc3ccc(O)cc3)n3cc([C@@H](N)C(C)CC)nn3)CC2)n1 (stereo partly specified)	none (no result: CYP2C9 activ, Rev-RRE block, CYP2C9 inh, CYP2C19 activ, CYP2C19 inh)
COC(=O)CSc1nnc(CNC(=O)Cc2ccccc2)n1C	none
CCOC(=O)N1CCN(S(=O)(=O)c2ccc3c(c2)CCN3C(=O)CC)CC1	none
Cn1c(=O)c2c(nc(Oc3ccc4c(c3)OCO4)n2Cc2ccc(Cl)cc2)n(C)c1=O	none
S=C1N(c2ccccc2)C(c2ccc(Cl)cc2)N2CCCN12 (stereo unspecified)	CYP2C19 inh 63, Cav32 inh -4.8
Cc1ccc(NC(=O)CNc2ccc(OC(C)C)cc2)cc1	CYP2C9 inh 70
CCCN(CCC)CCNS(=O)(=O)c1ccc2c(c1)oc(=O)n2C	none (no result: Cav32 inh)
Cc1cc(NC(=O)CSc2cn(C)c3ccccc23)no1	CYP2C19 inh 94.8
CC(O)(CS(=O)(=O)Cc1cccc(C(F)(F)F)c1)C(=O)Nc1cccc(C(F)(F)F)c1 (stereo unspecified)	none
CCOc1ccccc1NC(=O)c1ccc(F)c(S(=O)(=O)N2CCC3(CC2)OCCO3)c1	CYP2C9 inh 58, CYP2C19 inh 58
CCN(Cc1ccccc1)C(=O)COC(=O)c1n[nH]c2ccccc12	none
CCN1C(=O)N[C@@H](CCc2ccccc2)[C@@H](C(=O)OC)[C@H]1C	none (no result: CYP2C9 activ, Rev-RRE block, CYP2C9 inh, CYP2C19 activ, CYP2C19 inh)
Cc1sc2ncnc(NCc3ccccc3)c2c1C	CYP2C19 inh 75
COc1ccc(OCC(O)CNc2ccc(Br)cc2)cc1 (stereo unspecified)	CYP2C9 inh 90, CYP2C19 inh 97, Cav32 inh -4.2
CC(C)c1nc(SCC(=O)Nc2ccc3c(c2)OCO3)n[nH]1	CYP2C19 inh 73.3
CC[N+](C)(CC)CCOC(=O)C(O)(c1ccccc1)C1CCCCC1 (stereo unspecified)	none (no result: CYP2C9 activ, Rev-RRE block, CYP2C9 inh, CYP2C19 activ, CYP2C19 inh)
CN1CCc2c(sc3c2C(=O)NC(c2cccc(OC(=O)c4cccs4)c2)N3)C1 (stereo unspecified)	none (no result: Rev-RRE block, Cav32 inh)
Cc1ccccc1OCCCC(=O)Nc1nccs1	CYP2C19 inh 80.5
OCCN(Cc1ccccc1)Cc1ccccc1Cl	CYP2C19 inh 81
CCOc1ccccc1OCCCOc1ccc(C)cc1Cl	none
CCOC(=O)N1CCC(N2CCN(c3cc(C)ccc3C)CC2)CC1	none
Cc1cccc2c1NC(=O)C2(c1ccc(O)cc1)c1ccc(O)cc1	CYP2C9 inh 78.6, CYP2C19 inh 60.4, Cav32 inh -5.15
CCc1nc(C)cn1S(=O)(=O)c1cc(C)c(OC)c(C)c1C	CYP2C19 inh 62
C=CCOC(=O)C1=C[C@H](C2CCCCC2)[C@@H](CCCO)[C@H](OCC)O1	none (no result: CYP2C9 activ, Rev-RRE block, CYP2C9 inh, CYP2C19 activ, CYP2C19 inh)
COC(=O)C1=C(N)Oc2cc(C)n(Cc3cccnc3)c(=O)c2C1c1ccc(OC)c(OC)c1 (stereo unspecified)	none (no result: Cav32 inh)
C/C(=N\NC(=O)c1cccc(Cl)c1)c1cccc(NC(=O)c2ccco2)c1	Cav32 inh -5.5
COC(=O)[C@@H](NC(=O)Nc1ccccc1F)C(C)C	none
Cc1ccc(CNC(=O)C2CC3Cn4c(nc5cc6ccccc6cc54)C3N2C)o1 (stereo unspecified)	none (no result: CYP2C9 activ, Rev-RRE block, CYP2C9 inh, CYP2C19 activ, CYP2C19 inh)
O=C(CCn1c(=S)[nH]c2cc3c(cc2c1=O)OCO3)N1CCN(C2CCCCC2)CC1	none (no result: CYP2C9 activ, CYP2C9 inh, CYP2C19 activ, CYP2C19 inh, Cav32 inh)
Cc1cc2oc(C(=O)N(Cc3ccccc3)C3CCS(=O)(=O)C3)cc(=O)c2cc1Cl (stereo unspecified)	CYP2C9 inh 80, CYP2C19 inh 62
CC(c1ccccc1)N1CC(C(=O)N2CCN(c3ccc(F)cc3)CC2)CC1=O (stereo unspecified)	none
O=C(CCCn1c(=S)[nH]c2cc3c(cc2c1=O)OCO3)N1CCN(c2ncccn2)CC1	CYP2C9 inh 50
COc1ccc(C(C)(C)C)cc1NC(=O)c1ccoc1C	CYP2C19 inh 62
